“And” between values parts separate entries of the source, which are not always exact repeats. Identical values can stand only once. About 350 (0.11%) of roughly 330,000 compounds were called active. For the sample, actives were picked, then their nearest neighbours and some compounds at random. A number with no mark means an inactive call.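 Rule for the calls: active = activation above the mean of all tested compounds plus 3 SD (cut at about 21% in these data); inactive = the rest.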
Target: Caspase-3 (Homo sapiens) (UniProt P42574)
Sequence (P42574 whole entry D9A/D28A/D175A): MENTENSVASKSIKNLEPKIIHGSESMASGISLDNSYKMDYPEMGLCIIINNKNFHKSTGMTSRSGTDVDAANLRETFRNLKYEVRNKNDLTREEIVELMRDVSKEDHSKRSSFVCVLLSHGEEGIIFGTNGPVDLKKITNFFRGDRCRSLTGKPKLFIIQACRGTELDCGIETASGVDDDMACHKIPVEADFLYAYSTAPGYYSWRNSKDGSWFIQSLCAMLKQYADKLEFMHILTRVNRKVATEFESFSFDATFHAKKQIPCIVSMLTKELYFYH
Assay: procaspase-3 enzyme activation – biochemical, absorbance, PC-3 D3A mutant, single concentration, primary screen (AID 463141);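 note: 0% = DMSO alone and 100% = DMSO wells spiked with extra 5 µM PC-3 D3A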
Details: recombinant procaspase-3 D3A, Ac-DEVD-pNA absorbance 405 nm; at 8.5 µM; stronger effect = higher value
Procedure, shortened: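 Assay system: Procaspase-3 D3A mutant, all three cleavage aspartates alanine. Buffer or medium: Zinc-free HEPES saline buffer with Triton X-100. Times: 1 h compound preincubation, 2 h substrate hydrolysis at 25 °C. Measured by: 405 nm absorbance of p-nitroaniline, reads at 0 and 120 min. Read-out basis: percent activation relative to control range. Replicates: singlicate.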

Compound	activation
COc1ccc2sc(-c3ccc(N(C)C)cc3)c(C#CCO)c2c1	21.1%
CCN(CC)S(=O)(=O)c1ccc(N2CCN(C)CC2)c(NC(=O)Nc2ccccc2F)c1	4.2%
O=C(NCC(=O)N(c1ccccc1)C(C(=O)NCC1CCCO1)c1ccccc1)c1cccs1 (stereo not drawn)	-3.61%
CN1CCCN(C(=O)C2CCCCC2)CC1	5.38%
Fc1ccc(N2N=C(c3cccs3)CC2c2ccco2)c(F)c1 (stereo not drawn)	40% (active)
COC(=O)c1cnc(Nc2cc(C)ccc2OC)c2ccccc12	35.2% (active)
CCC(=O)Nc1c(C)n[nH]c1C	-3.68%
CC(NC(=O)c1ccccc1C(=O)O)c1ccc(-n2ccnc2)cc1 (stereo not drawn)	-0.91%
NC(=O)C1CC=CCC1C(=O)OCC(Cl)=C(Cl)Cl (stereo not drawn)	-0.01%
COc1ccc(/C=N/Nc2ccccc2C(=O)O)cc1	1%
N#Cc1ccc(C2N=C(c3ccccc3)NO2)cc1 (stereo not drawn)	-2.62%
COc1cc(N=Cc2c(O)c3ccccc3oc2=O)c(OC)cc1Cl	3.99%
Cc1ccc(-c2nnc(Nc3ccc(C(=O)N(C)C)cc3)c3ccccc23)cc1S(N)(=O)=O	6.07%
COc1ccc(CN2CCN(C(=O)CCC(=O)Nc3nnc(C(C)C)s3)CC2)cc1F	-6.44%
CCOc1ccc(S(=O)(=O)NCCSc2ccccc2)cc1	-4.36%
O=C(CC(NC(=O)c1ccccc1)c1ccccc1)Nc1ccc(F)c(F)c1 (stereo not drawn)	5.87%
COc1ccccc1N1CCN(C(=O)c2ccc(S(=O)(=O)N3CCCCC3)cc2)CC1	-4.47%
Cc1c(S(=O)(=O)N2CC(C)CC(C)C2)c(=O)n(C)c(=O)n1C (stereo not drawn)	-6.15%
CCCn1c(C)cc(C(=O)COC(=O)c2c(C)nn(-c3ccccc3)c2C)c1C	0.04%
C=CCSc1ccc(S(=O)(=O)N2CCN(C)CC2)cn1	6.46%
O=S(=O)(N/N=C\c1cccn1-c1ccccc1)c1ccc2ccccc2c1	0.8%
CCCOn1c(-n2nc(C)cc2C)nc2ccccc2c1=O	7.25%
COC(CCN(C)C)(c1ccccc1)c1ccccc1	-2.83%
Cc1ccc(Cl)cc1NC(=O)C1CCN(S(C)(=O)=O)CC1	-5.8%
CN1CCN(CCCNC(=O)c2ccc(/C=C3\Oc4ccccc4N(Cc4ccc(Cl)cc4)C3=O)cc2)CC1	38.4% (active)
O=C(COc1ccccc1Cl)N1N=C(c2cccs2)CC1c1ccco1 (stereo not drawn)	4.79%

Compound	activation
CN1CC(=O)N=C1N	6.53% and -3.63%
Cc1nnc(SCC(=O)Nc2ncc3c(n2)CC(C)(C)CC3=O)s1	-5.45%
CN(C)C(=O)N=NC(=O)N(C)C	-12.2%
COCCNC(=S)Nc1cc(S(=O)(=O)N2CCOCC2)ccc1N1CCCCC1	-18.3%
Cc1ccc(C)c(NC(=O)COC(=O)c2nn(C)c(=O)c3ccccc23)c1	14.6%
COc1ccc(-c2noc(CCC(=O)N3CCN(c4cccc(C)c4)CC3)n2)cc1	-0.7%
CC(C)C(=O)N1CCN(c2nc(-c3ccccc3)c3c(c2C#N)CC(C)(C)OC3)CC1	5.16%
COc1ccc(NC(=S)N2N=CCC2c2ccccc2)cc1 (stereo not drawn)	11.4%
CCOc1ccc2c(=O)c(-c3ccc4c(c3)OCCCO4)c(C)oc2c1	-0.35%
COc1cccc(C(=O)OCc2cc(=O)oc3c(C)c(C)ccc23)c1OC	1.33%
CC1CCN(C(=S)NC(=O)c2ccccc2Br)CC1	-4.02%
CCCN1CCN(C(=O)CCCNC(=O)c2ccc(Cl)cc2)CC1	-2.14%
Cc1cccc(C)c1N1C(=O)CN(Cc2ccccc2)C1=S	-3%
COc1ccc(S(=O)(=O)N(CCCN2CCCC2=O)Cc2cc3c(C)ccc(C)c3[nH]c2=O)cc1	-7.13%
CCOc1ccc2nc(NCCNS(=O)(=O)c3ccccc3)c(C#N)cc2c1	27.3% (active)
COC(=O)c1cc(OC)c(OC)cc1NC(=O)C1CCCO1 (stereo not drawn)	-0.83%
CCOC(=O)CNC(=O)CSc1ccc2nnc(-c3cccnc3)n2n1	0.59%
CCCCNc1nc2ccccc2nc1NS(=O)(=O)c1cccs1	10.7%
CCC(C)N1CC(=O)N2Cc3[nH]c4ccccc4c3C[C@H]2C1=O (stereo partly drawn)	0.63%
CC(C)C[C@H](NC(=O)C1CC(=O)N(c2ccc3c(c2)OCCO3)C1)C(=O)NC1CCCC1 (stereo partly drawn)	0.18%
c1ccc2cc(CCCc3cc4ccccc4cn3)ncc2c1	-5.39%
COC(=O)[C@@H]1C[C@@]2(O)[C@H](O)[C@H](O)[C@H](O)C[C@H]2N1Cc1ccc(C(C)(C)C)cc1	1.49%
Cc1ccc(-c2nc(SCC(=O)Nc3ccccc3OC(F)F)c3c(C)c(C(=O)O)sc3n2)cc1	-2.33%
CCOc1ccccc1CN1CCN(C2CCC2)CC1CCO (stereo not drawn)	8.07%
COc1ccc(CCNC(=O)COC(=O)C2CC2C)cc1 (stereo not drawn)	9.52%
CC(C)NC(=S)N1CCN(S(C)(=O)=O)CC1	9.6%

Compound	activation
CCCc1nc2c(C)cc(-c3nc4ccccc4n3C)cc2n1Cc1ccc(-c2ccccc2C(=O)O)cc1	5.04%
CCn1c(SCC(=O)Nc2ccc(C)cc2)nc2nc3c(cc2c1=O)CCCC3	3.79%
CN(C)c1ccc(C=NCCc2ccc(S(N)(=O)=O)cc2)cc1	8.03%
CCc1c(C)c2ccc(OC3CCCCC3=O)cc2oc1=O (stereo not drawn)	3.96%
CN(CC(=O)NC1CCN(Cc2ccccc2)CC1)S(=O)(=O)c1ccc(Cl)s1	5.81%
Cc1nn(C)cc1C(=O)NNC(=S)Nc1ccc(Cl)cc1	-4.7%
COC(=O)c1sc(N)c(C(=O)OC)c1COC(=O)CNS(=O)(=O)c1ccc(C)cc1	3.17%
O=C(CCNS(=O)(=O)c1ccccc1C(F)(F)F)Nc1ccncc1	1.72%
O=C(CCNS(=O)(=O)c1ccccc1C(F)(F)F)NCc1ccc2c(c1)OCO2	32.1% (active)
Cc1cc(-c2nc(C)c(-c3nnc(SCC(=O)Nc4ccccc4)n3C)s2)no1	-5.75%
CCCN(C(=O)c1nc2nccc(C)n2n1)c1c(N)n(Cc2ccccc2)c(=O)[nH]c1=O	1.38%
Cc1cc(F)ccc1S(=O)(=O)Nc1ccc(C(=O)N(C)Cc2ccco2)cc1	12.5%
COC(=O)CN1C(=O)[C@H]2[C@@H](C3CC3)N3C(=O)CN(Cc4ccc(-c5ccccc5)cc4)C(=O)[C@@]3(Cc3ccccc3)[C@H]2C1=O	15.8%
COc1ccc(C2CC(c3cccs3)=NN2c2ccc(F)cc2)cc1OC (stereo not drawn)	-19.4%
CCOC(=O)CCC(=O)OCC(=O)NC(C)C1CC2CCC1C2 (stereo not drawn)	2.01%
CN(C)CCNC(=O)C(C(=O)c1ccccc1)n1ccccc1=O (stereo not drawn)	2.49%
COc1ccc(Nc2ncc(C(=O)N3CCN(c4ccccc4OC)CC3)c3ccccc23)cc1	30.4% (active)
COc1ccc(CN2[C@@H](CC(=O)O)c3cc(F)ccc3S2(=O)=O)cc1	3.51%
CCN(c1ccc2c(c1)OCO2)S(=O)(=O)c1cc(Br)cc2c1N(C(=O)C1CC1)CC2	5.06%
COc1ccc2nc(NC(=O)NC3CCCCC3)sc2c1	-1.14%
CCC(C)[C@H](NC(=O)N1CCn2c1nc1ccccc12)C(=O)NCc1ccc(OC)cc1 (stereo partly drawn)	9.75%
COC(=O)Cc1cnc(NC(=O)CSc2nc(C(C)C)cc(=O)[nH]2)s1	5.45%
C[C@H](CO)N1C[C@H](C)[C@@H](CN(C)S(=O)(=O)c2ccc(F)cc2)Oc2ccc(NC(=O)CCC(F)(F)F)cc2C1=O	7.71%
Cc1ccc(NC2CCCN(C(=O)CCc3cn[nH]c3)C2)cc1C (stereo not drawn)	8.07%
CC(=O)N1Cc2ccccc2CC1C(=O)O (stereo not drawn)	2.69%
COc1ccc(C)cc1Nc1nc(C)nc2c1oc1ccccc12	4.37%

Compound	activation
O=C(c1ccc(N2CCOCC2)c([N+](=O)[O-])c1)N1CCN(S(=O)(=O)c2cccs2)CC1	-3.64%
Cc1cccc(C2C3=C(CCCC3=O)N=C3c4ccccc4C(=O)C32)c1 (stereo not drawn)	-13.4%
CN1CCN(CCNC(=O)Nc2ccccc2[N+](=O)[O-])CC1	4.28%
COc1ccccc1N1CCN(C(=O)c2ccc(NC3=NC4CS(=O)(=O)CC4S3)cc2)CC1 (stereo not drawn)	-12%
NC[C@H](Cc1ccccc1)NCCc1cc(C(F)(F)F)cc(C(F)(F)F)c1	-5.68%
CC(=O)c1ccc(N=C2SCCCN2C(=O)C2CCCCC2)cc1	8.2%
O=C(NCc1ccccn1)Nc1ccc(Cl)cc1	-0.71%
Cc1[nH]n(C(N)=S)c(=O)c1N=Nc1ccc(Cl)cc1Cl	-2.96%
CC(=O)Oc1ccc2c(C)c(CC(C)O)c(=O)oc2c1 (stereo not drawn)	24.1% (active)
CCCNC(=O)CN(Cc1ccccc1F)S(=O)(=O)c1ccc(C)cc1	4.46%
CC(=O)c1sc(N/N=C/c2ccc(C(C)C)cc2)nc1C	-6.85%
COc1ccc(CN2CCC(c3nc4ccc(Cl)cc4[nH]3)CC2)cc1	-3.22%
COc1ccccc1C1C(C#N)=C(N)Oc2c1c(-c1ccccc1)nn2-c1ccccc1 (stereo not drawn)	3.18%
CCN(CC)c1ccc(NC(=O)CN2CCN(c3ccccn3)CC2)cc1	-5.15%
CN(C)/C=C(/C(=O)c1ccc(F)cc1)S(=O)(=O)c1ccc(F)cc1	2.38%
N#CC1(NC(=O)COC(=O)CSc2ccc(F)cc2)CCCCC1	-6.99%
CC(C)OC(=O)c1cc(NC(=O)C2C3CCC(O3)C2C(=O)O)cc(C(=O)OC(C)C)c1 (stereo not drawn)	-5.36%
CN(CCc1ccccn1)C(=O)c1ccc(OC2CCN(CCc3ccccc3)CC2)cc1	-3.49%
COCCCNC(=S)N(Cc1ccccc1)Cc1ccc(F)cc1	-1.61%
C=CCNC(=O)C1CC2c3ccccc3C1c1ccccc12 (stereo not drawn)	5.82%
Oc1ccccc1C1=NN(c2ccccc2)C(c2ccccc2)C1 (stereo not drawn)	32.8% (active)
FC(F)(F)c1cccc(-c2nc(COc3ccc(Cl)cc3Cl)no2)c1	-1.22%
COCCn1c(SCC(=O)Nc2nc(C)cs2)nnc1C(C)C	2.76%
O=C1[C@H]2[C@@H](c3ccc(F)cc3)N3C(=O)N(c4ccc(C(F)(F)F)cc4)C(=O)[C@@]3(Cc3ccccc3)[C@H]2C(=O)N1C1CCCCC1	5.91%
Cn1cc(CCC(=O)NCc2ccc3c(c2)OCO3)c2ccccc21	11.3%
